Bioassay records: PubChem, several laboratories
Only a selection was taken, and hits are over-represented in it overall.
TLR9-MyD88 inh – inhibitors of TLR9-MyD88 association in cells, primary screen, cell-based, CHO, BLA complementation, fluorescence; Toll-like receptor 9 (Homo sapiens) + Myeloid differentiation primary response protein …; CCF4 FRET ratio; inhibition, % at 4.98 µM; 340,000 compounds, 0.21% hits; AID 504734, 2011;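 active means inhibition above the mean over all tested compounds plus 3 SD, cut at about 21% in these data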
UPR CHOP act – activators of apoptotic CHOP UPR arm, primary screen, cell-based, CHO-CHOP luciferase reporter, luminescence, uHTS | 330,000 compounds, 0.34% hits | UPR activation; percent of tunicamycin response over DMSO baseline | activation, % at 10 µM;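 active means at 10 µM dose, activation of 40% or more, normalized to positive control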
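Assay system: CHO-CHOP cells, stable luciferase reporter of PERK-eIF2a-CHOP signalling / Buffer or medium: F12 plus 10% serum / Compound dosing: one dose, 10 µM in 0.5% DMSO / Times: 6 h compound treatment, 37 °C / Technique: luciferase luminescence / Read-out: % reporter activation, DMSO baseline versus tunicamycin full activation / Benchmarks: tunicamycin and DMSO controls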
XBP1 UPR activ – activators of adaptive XBP1 UPR arm, primary screen, cell-based, CHO-XBP1 luciferase reporter, luminescence, uHTS | IRE1-XBP1 UPR activation; percent of tunicamycin response, DMSO as zero | activation, % at 20 µM | 330,000 compounds, 0.33% hits | AID 463104, 2010;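 active means versus positive control, 20 µM dose yields 30% or more activation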
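Material: CHO-XBP1 cells stably carrying IRE1-XBP1-driven luciferase reporter | Medium: F12 with 10% serum | Compound dosing: 20 µM single concentration, DMSO 1% | Incubation: Overnight seeding at 37 °C, 6 h compound treatment at 37 °C | Detection: Steady-Glo luminescence read | Read-out basis: % activation of reporter signal versus tunicamycin and DMSO controls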
NOD2-RIPK2 inh – NOD2-RIPK2 binding disruptors in cells, primary screen, fluorescence, CHO cells, BLA complementation; inhibition, % at 4.98 µM; CCF4 ratio; AID 624267, 2012; 360,000 compounds, 0.38% hits; in the data active means inhibition above about 21%
Target sequence (O43353 whole entry, looked up): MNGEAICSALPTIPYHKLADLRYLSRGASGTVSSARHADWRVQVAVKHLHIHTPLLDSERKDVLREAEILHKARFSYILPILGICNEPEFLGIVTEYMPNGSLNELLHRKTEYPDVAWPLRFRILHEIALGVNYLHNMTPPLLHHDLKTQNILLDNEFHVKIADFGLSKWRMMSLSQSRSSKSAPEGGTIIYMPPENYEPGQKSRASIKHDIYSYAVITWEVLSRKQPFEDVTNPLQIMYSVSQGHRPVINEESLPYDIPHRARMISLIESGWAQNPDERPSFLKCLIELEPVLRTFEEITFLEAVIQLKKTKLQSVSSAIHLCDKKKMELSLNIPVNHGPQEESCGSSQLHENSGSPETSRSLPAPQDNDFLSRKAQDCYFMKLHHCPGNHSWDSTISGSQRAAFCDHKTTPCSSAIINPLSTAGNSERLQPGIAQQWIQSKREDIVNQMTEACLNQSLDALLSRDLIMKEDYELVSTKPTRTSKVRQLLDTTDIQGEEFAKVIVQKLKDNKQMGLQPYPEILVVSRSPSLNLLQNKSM
CHOP inhibitor – inhibitors of CHOP promoter induction, primary screen, cell-based, unfolded protein response, luciferase reporter | CHO-K1 CHOP-promoter luciferase, tunicamycin-induced, 15-18 h | inhibition, % at 10 µM | 220,000 compounds, 3.8% hits | AID 2732, 2010;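 active means compounds that reduced the stress-induced luciferase reporter signal by more than about 70% of percent inhibition, limit read from the data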
TLR4-MyD88 BLA – inhibitors of TLR4-MyD88 association in cells, primary screen, cell-based, HeLa CL3-4, BLA complementation, FRET ratio; Toll-like receptor 4 (Homo sapiens) + Myeloid differentiation primary response protein …; HeLa CL3-4 TLR4/MyD88 BLA complementation; inhibition, % at 8.4 µM; 200,000 compounds, 0.18% hits; AID 861, 2007; in the data active means inhibition above about 25%
A number is an active result; n = inactive; x = no result given.

SMILES	TLR9-MyD88 inh	UPR CHOP act	XBP1 UPR activ	NOD2-RIPK2 inh	CHOP inhibitor	TLR4-MyD88 BLA
O=C(c1ccccc1F)N1CCN(c2ccccc2)CC1	n	n	n	n	n	n
COCCCn1cc(CN2CC(N3CCN(C)CC3)CS2(=O)=O)nn1 (stereo not given)	x	x	x	n	x	x
COc1cc2c(cc1OC)C(c1ccc(-c3cc(Cl)ccc3Cl)o1)=NCC2	n	n	n	n	84.6	n
Cc1cc2c(cc1C)CSC(c1ccc3ccccc3c1O)SC2	n	n	n	n	n	n
Cc1ccc(-c2ccccc2)n1-c1ccc(C(=O)O)cc1	n	n	n	n	n	n
Cc1ccc(C2CC(C(F)F)n3ncc(C(=O)Nc4cnn(Cc5ccccc5C)c4)c3N2)cc1 (stereo not given)	n	n	n	n	73	n
CC(C)NC(=S)N/N=C/c1cccs1	n	n	n	n	n	n
CSCC[C@H](NC(=O)C(C)Oc1ccc(Cl)cc1)c1nc2ccccc2[nH]1 (stereo not given in full)	n	n	n	n	n	n
Cc1cc(C)n2nc(C(=O)Nc3ccn(Cc4ccccc4C)n3)cc2n1	n	n	n	n	n	x
O=C(C=Cc1ccco1)c1ccc2ccccc2c1	n	x	x	n	x	x
COC(=O)c1sc2nc(C)cc(C)c2c1N	n	n	n	n	n	n
CCOC(=O)c1c(NC(=O)CSc2c[nH]c3ccccc23)sc2c1CCCC2	n	n	n	n	76	n
CC(=O)Oc1c(Sc2ccccc2[N+](=O)[O-])c(C)nn1C(C)(C)C	n	n	n	n	75	n
NC(=S)N1OC[C@@H]2COc3ccc4ccccc4c3[C@@H]21	n	n	n	n	76.9	n
CCCCn1c(N)c(N(CC(C)C)C(=O)c2ccc(OC)c(S(=O)(=O)N3CCOCC3)c2)c(=O)[nH]c1=O	n	x	x	n	x	x
Nc1nccc(-c2ccc(-n3cnc4ccccc43)cc2)n1	n	n	n	n	n	n
Cc1[nH]c2ccccc2c1C(=O)CSc1nc2ncc(Cl)cc2[nH]1	n	n	n	n	86	n
COc1ccc2c(c1)C(=O)C1(CC2)OC1c1cccnc1 (stereo not given)	n	x	x	n	x	x
Cc1cc(SCC(=O)N/N=C/c2ccc(O)cc2O)c(C)cc1Br	n	n	n	n	88	n
Cc1ccc(NC(=O)CSc2nc3ccc(Nc4nc(N5CCOCC5)nc(N5CCOCC5)n4)cc3s2)cc1	n	n	78	n	x	x
COC(=O)CSc1nc(NC(C)(C)C)nc(N(C)C)n1	n	n	n	n	n	n
COc1ccc(Cc2nc3ccc(C(=O)NCc4cccc(C)n4)cc3o2)cc1OC	n	x	x	n	x	x
CC(=O)Nc1ccc(Nc2cc(C)nc3c(-c4ccc(Cl)cc4)cnn23)cc1	n	n	n	n	75	n
O=[N+]([O-])c1ccc(NCCCNS(=O)(=O)c2ccc(Cl)cc2)c(Cl)c1	n	n	n	n	82	n
O=C(Nc1ccc(Cl)c([N+](=O)[O-])c1)C(Sc1ccccc1)c1ccccc1 (stereo not given)	n	n	n	n	83.5	n
SMILES	TLR9-MyD88 inh	UPR CHOP act	XBP1 UPR activ	NOD2-RIPK2 inh	CHOP inhibitor	TLR4-MyD88 BLA
O=C(O)c1cccc(-n2sc3ccccc3c2=O)c1	n	n	n	n	x	x
O=C(NC1=NCCS1)C1COc2ccccc2O1 (stereo not given)	n	n	n	n	76	n
Cc1cccc(C)c1NC(=O)COc1ccc2c(C)c(Cc3ccccc3)c(=O)oc2c1C	n	n	n	n	96	n
Cc1cc(N)c2ccccc2[n+]1CCCCCCCCCCCCCC[n+]1c(C)cc(N)c2ccccc21	x	x	x	x	n	x
Cc1ccc(NC(=O)c2cc(S(=O)(=O)N3CCCCC3)ccc2N2CCOCC2)c(C)c1	n	x	x	n	x	x
COc1ccc(/C=C/C(=O)c2cc(F)ccc2OC(=O)c2ccc(OC)c(OC)c2)cc1OC	n	n	n	n	n	n
Cc1cc(C)c(S(=O)(=O)N2CCOC23CCN(S(C)(=O)=O)CC3)c(C)c1	n	x	x	n	x	x
CCOc1ccc(OCC(=O)Nc2ccc(OC)cc2[N+](=O)[O-])cc1	n	n	n	n	n	n
C/C(=N\N=C(/N)SC1CC(=O)N(c2ccc(Br)cc2)C1=O)c1cccs1 (stereo not given)	n	n	n	n	87	n
CCOc1ccc(NC(=O)Cn2sc3nc(C)cc(C)c3c2=O)cc1	n	n	n	27	n	x
Cc1ccc(S(=O)(=O)N/N=C\c2cccnc2)cc1	n	n	n	n	n	n
O=S(=O)(NCCSc1ccc(Cl)cc1)c1ccc(F)cc1	n	n	n	n	71	n
Cc1csc(-c2nc3ccccc3n2C(C)c2nc3ccccc3[nH]2)c1 (stereo not given)	x	x	x	n	x	x
CCc1c(C)sc2nc(SCC(=O)Nc3cc(C)on3)n(CCOC)c(=O)c12	n	n	n	n	78	n
O=c1ccc(/C=C/c2ccccc2)nn1Cc1ccc(F)cc1	n	n	n	n	80.1	n
CS(=O)(=O)N(CC(=O)N1CCN(c2ccccc2)CC1)c1ccc(Cl)c(C(F)(F)F)c1	n	n	n	n	76	n
CC(C)S(=O)(=O)c1cnc(-c2ccccn2)nc1N	n	n	n	n	n	x
CCSc1n[nH]c2nc3c(c(=O)n12)C1(CCCC1)Cc1ccccc1-3	n	n	n	n	87.9	n
CC(C)NC(=S)N/N=C/c1ccc(C(C)(C)C)cc1	n	n	n	n	91.3	n
Cc1ccc(-c2n[nH]c(=S)n2/N=C/C=C\c2ccccc2[N+](=O)[O-])cc1	n	n	n	n	90.6	n
CN(C)c1cccc(NC(=O)C2(C)Cc3c(-c4cccnc4)ccnc3O2)c1 (stereo not given)	x	x	x	n	x	x
CCOC(=O)C(C)(C)Sc1ncnc2nc[nH]c12	n	n	n	n	n	n
C/C(=N\NC(=O)c1ccc([N+](=O)[O-])cc1Cl)c1ccccc1	n	n	n	n	83.3	n
Cc1cccc(N=Cc2[nH]c3ccc(Br)c(Cl)c3c2O)c1	n	x	x	n	89.6	n
CNc1oc(-c2ccc(Cl)cc2)nc1P(=O)(c1ccccc1)c1ccccc1	n	n	n	n	71	n
CCOc1ccccc1CN1CCNC(=O)C1CC(=O)NCc1ccccn1 (stereo not given)	n	n	n	n	x	x
